Measurements published in ChEMBL document CHEMBL5661964, “Selective in vivo and in vitro effects of a small molecule inhibitor of cyclin-dependent kinase 4” (J Natl Cancer Inst, 2001).

Tests used:
[1] = molecular target: Cyclin-dependent kinase 5/CDK5 activator 1 (Homo sapiens, UniProt Q00535); test: Inhibition of GST-tagged human CDK5/p35 expressed in baculovirus infected Sf9 cells using retinoblastoma protein in presence of ATP
Summary of the method: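 Cdk holoenzymes (Cdk with GST-cyclin or activator), expressed in Sf9 insect cells and purified on glutathione-Sepharose, were combined 1:1. Radiometric reactions used [33P]ATP with GST-pRb(152), the C-terminal 152-residue pRb fragment, as substrate. Label was quantified by phosphorimager. Ten inhibitor concentrations from 0 to 100 μM were run in duplicate across three independent experiments. IC50 came from plotting percent incorporation relative to the no-inhibitor reaction against concentration.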

U2OS [2] = test: Induction of cell cycle arrest in human U2OS cells assessed as percentage of cells at G2/M phase, cells were released from mimosine block prior to compound addition at 5 uM after 16 hrs by flow cytometry analysis (reference value: 47.6%); assay type: functional
HCT-116 [3] = test: Induction of cell cycle arrest in human HCT-116 cells assessed as number of cells at S phase at 5 uM after 24 hrs in presence of 10% serum by flow cytometry analysis (reference value: 36.3%); assay type: functional
Summary of the method: (§1)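 HCT116 cells in McCoy's 5A were serum-starved 72 h in 0.1% serum, then released for 24 h into 10% serum with or without compound. They were fixed in 70% ethanol, RNase-treated (3 mg/mL, 30 min, 37 °C) and stained with 50 μg/mL propidium iodide. Flow cytometry on FL-2 area with doublet gating gave the percentages in sub-G1, G0/G1, S and G2/M.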

U2OS [4] = test: Induction of cell cycle arrest in human U2OS cells assessed as percentage of cells at G0/G1 phase, cells were released from mimosine block prior to compound addition at 10 uM after 16 hrs by flow cytometry analysis (reference value: 17.2%); assay type: functional
U2OS [5] = test: Induction of apoptosis in human U2OS cells assessed as number of apoptotic cells at 5 uM after 48 hrs by TUNEL staining based fluorescence analysis (reference value: 0.61%); assay type: functional
U2OS [6] = test: Induction of cell cycle arrest in human U2OS cells assessed as percentage of cells at G2/M phase, cells were released from mimosine block prior to compound addition at 10 uM after 38 hrs by flow cytometry analysis (reference value: 32.3%); assay type: functional
HCT-116 [7] = test: Induction of cell cycle arrest in human HCT-116 cells assessed as number of cells at SubG1 phase at 10 uM after 24 hrs in presence of 10% serum by flow cytometry analysis (reference value: 1.1%); assay type: functional; summary of the method: as §1
U2OS [8] = test: Induction of cell cycle arrest in human U2OS cells assessed as percentage of cells at G0/G1 phase, cells were released from mimosine block prior to compound addition at 5 uM after 16 hrs by flow cytometry analysis (reference value: 17.2%); assay type: functional
MRC5 [9] = test: Induction of cell cycle arrest in human MRC5 cells assessed as number of cells at S phase at 5 uM after 24 hrs in presence of 10% serum by flow cytometry analysis (reference value: 16.1%); assay type: functional
U2OS [10] = test: Induction of cell cycle arrest in human U2OS cells assessed as percentage of cells at SubG1 phase, cells were released from mimosine block prior to compound addition at 5 uM after 16 hrs by flow cytometry analysis (reference value: 2.2%); assay type: functional
NIH3T3 [11] = test: Induction of cell cycle arrest in mouse NIH3T3 cells expressing pRb assessed as percentage of cells at S phase at 5 uM after 24 hrs by flow cytometry analysis (reference value: 12.2%); assay type: functional
HCT-116 [12] = test: Induction of cell cycle arrest in human HCT-116 cells assessed as number of cells at G0/G1 phase at 5 uM after 24 hrs in presence of 10% serum by flow cytometry analysis (reference value: 49.5%); assay type: functional; summary of the method: as §1
U2OS [13] = test: Induction of cell cycle arrest in human U2OS cells assessed as percentage of cells at G0/G1 phase, cells were released from mimosine block prior to compound addition at 5 uM after 38 hrs by flow cytometry analysis (reference value: 39.6%); assay type: functional
U2OS [14] = test: Induction of cell cycle arrest in human U2OS cells expressing pRb assessed as percentage of cells at S phase at 10 uM after 24 hrs by flow cytometry analysis (reference value: 19.9%); assay type: functional
U2OS [15] = test: Induction of cell cycle arrest in human U2OS cells assessed as percentage of cells at S phase, cells were released from mimosine block prior to compound addition at 5 uM after 38 hrs by flow cytometry analysis (reference value: […]%); assay type: functional
Insulin receptor = Insulin receptor (Homo sapiens, UniProt P06213); test: Inhibition of GST-tagged human Insulin receptor expressed in baculovirus infected Sf9 cells using tyrosine-containing peptide substrate in presence of ATP
U2OS [16] = test: Induction of cell cycle arrest in human U2OS cells assessed as percentage of cells at S phase, cells were released from mimosine block prior to compound addition at 5 uM after 16 hrs by flow cytometry analysis (reference value: 33%); assay type: functional
U2OS [17] = test: Induction of cell cycle arrest in human U2OS cells expressing pRb assessed as percentage of cells at G0/G1 phase at 5 uM after 24 hrs by flow cytometry analysis (reference value: 49.8%); assay type: functional
NIH3T3 [18] = test: Induction of cell cycle arrest in mouse NIH3T3 cells expressing pRb-negative assessed as percentage of cells at S phase at 10 uM after 24 hrs by flow cytometry analysis (reference value: 20%); assay type: functional
MRC5 [19] = test: Induction of cell cycle arrest in human MRC5 cells assessed as number of cells at G0/G1 phase at 10 uM after 24 hrs in presence of 10% serum by flow cytometry analysis (reference value: 64.1%); assay type: functional
U2OS [20] = test: Induction of apoptosis in human U2OS cells assessed as number of apoptotic cells at 10 uM after 48 hrs by TUNEL staining based fluorescence analysis (reference value: 0.61%); assay type: functional
U2OS [21] = test: Induction of cell cycle arrest in human U2OS cells assessed as percentage of cells at G0/G1 phase, cells were released from mimosine block prior to compound addition at 10 uM after 38 hrs by flow cytometry analysis (reference value: 39.6%); assay type: functional
MRC5 [22] = test: Induction of cell cycle arrest in human MRC5 cells assessed as number of cells at SubG1 phase at 10 uM after 24 hrs in presence of 10% serum by flow cytometry analysis (reference value: 4.9%); assay type: functional
U2OS [23] = test: Induction of cell cycle arrest in human U2OS cells assessed as percentage of cells at S phase, cells were released from quinidine block prior to compound addition at 10 uM after 24 hrs by flow cytometry analysis (reference value: 21.39%); assay type: functional
NIH3T3 [24] = test: Induction of cell cycle arrest in mouse NIH3T3 cells expressing pRb-negative assessed as percentage of cells at S phase at 5 uM after 24 hrs by flow cytometry analysis (reference value: 20%); assay type: functional
Summary of the method: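 Congenic NIH3T3 line with homozygous Rb deletion, grown at 37 °C in 5% CO2 in high-glucose DMEM with 10% FCS. Asynchronous cells were seeded at 7.5 × 10^4 cells/mL, grown 24 h, then treated 24 h (compound added from 100× stocks in 10% DMSO). Cells were ethanol-fixed, treated with RNase and stained with propidium iodide; FL-2 area was measured with single-event gating. Run at least twice.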

Sequence of Insulin receptor (P06213 28-758 limits assumed): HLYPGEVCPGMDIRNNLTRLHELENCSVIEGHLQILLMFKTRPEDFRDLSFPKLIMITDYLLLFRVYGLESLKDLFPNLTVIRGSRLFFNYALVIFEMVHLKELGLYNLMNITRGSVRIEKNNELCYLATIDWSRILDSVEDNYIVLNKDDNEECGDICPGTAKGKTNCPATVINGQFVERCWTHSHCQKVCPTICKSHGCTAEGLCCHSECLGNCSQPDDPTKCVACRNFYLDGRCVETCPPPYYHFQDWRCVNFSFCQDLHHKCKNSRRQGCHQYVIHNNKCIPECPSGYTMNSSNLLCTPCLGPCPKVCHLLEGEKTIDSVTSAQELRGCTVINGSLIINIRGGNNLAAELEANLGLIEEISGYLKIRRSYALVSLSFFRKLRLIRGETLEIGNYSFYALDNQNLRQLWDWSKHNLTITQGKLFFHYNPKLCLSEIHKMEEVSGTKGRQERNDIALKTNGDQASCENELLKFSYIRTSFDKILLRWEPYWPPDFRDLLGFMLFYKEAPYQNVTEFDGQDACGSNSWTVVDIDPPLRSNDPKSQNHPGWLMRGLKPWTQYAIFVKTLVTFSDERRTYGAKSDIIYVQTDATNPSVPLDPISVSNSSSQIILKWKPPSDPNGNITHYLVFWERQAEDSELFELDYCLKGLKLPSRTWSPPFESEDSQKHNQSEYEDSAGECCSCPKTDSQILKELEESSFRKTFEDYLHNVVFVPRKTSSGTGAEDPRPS
Sequence of Insulin receptor (P06213 763-1382 limits assumed): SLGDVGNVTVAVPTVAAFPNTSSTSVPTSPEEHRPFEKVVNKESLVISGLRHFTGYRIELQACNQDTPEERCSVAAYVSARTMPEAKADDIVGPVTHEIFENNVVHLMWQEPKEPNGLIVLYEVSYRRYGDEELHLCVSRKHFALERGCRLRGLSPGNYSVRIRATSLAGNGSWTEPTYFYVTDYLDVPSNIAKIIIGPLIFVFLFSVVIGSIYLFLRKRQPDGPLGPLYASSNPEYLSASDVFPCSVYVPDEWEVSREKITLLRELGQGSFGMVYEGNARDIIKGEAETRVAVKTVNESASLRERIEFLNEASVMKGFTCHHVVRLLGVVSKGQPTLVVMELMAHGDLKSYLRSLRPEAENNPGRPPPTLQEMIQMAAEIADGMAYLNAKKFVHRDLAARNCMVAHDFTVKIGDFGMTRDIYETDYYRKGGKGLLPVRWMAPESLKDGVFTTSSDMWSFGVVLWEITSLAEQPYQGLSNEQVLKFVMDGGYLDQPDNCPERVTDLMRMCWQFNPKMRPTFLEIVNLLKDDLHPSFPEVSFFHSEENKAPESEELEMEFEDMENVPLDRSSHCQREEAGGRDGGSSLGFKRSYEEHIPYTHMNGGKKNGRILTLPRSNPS
Sequence of Cyclin-dependent kinase 5/CDK5 activator 1 (Q00535 whole entry, the tested form may be a part): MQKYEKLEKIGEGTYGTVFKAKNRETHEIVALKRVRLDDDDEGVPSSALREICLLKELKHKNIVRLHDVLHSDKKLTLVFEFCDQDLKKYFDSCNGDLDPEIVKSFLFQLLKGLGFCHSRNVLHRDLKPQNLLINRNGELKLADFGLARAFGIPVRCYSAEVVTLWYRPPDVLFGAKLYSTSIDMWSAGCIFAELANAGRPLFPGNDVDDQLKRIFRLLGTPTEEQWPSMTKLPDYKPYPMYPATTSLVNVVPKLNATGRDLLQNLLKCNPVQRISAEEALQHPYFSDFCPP
Sequence of Cyclin-dependent kinase 5/CDK5 activator 1 (Q15078 whole entry, further chain, the tested form may be a part): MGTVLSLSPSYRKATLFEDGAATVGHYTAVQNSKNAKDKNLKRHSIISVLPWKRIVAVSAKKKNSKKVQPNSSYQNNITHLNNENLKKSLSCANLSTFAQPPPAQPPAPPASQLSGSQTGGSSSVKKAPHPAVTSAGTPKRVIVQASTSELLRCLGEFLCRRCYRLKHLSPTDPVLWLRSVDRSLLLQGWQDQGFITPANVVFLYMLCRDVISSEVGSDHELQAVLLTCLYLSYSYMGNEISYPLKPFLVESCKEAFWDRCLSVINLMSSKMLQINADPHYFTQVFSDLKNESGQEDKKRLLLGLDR

IC50 [1]: 25 µM | IC50 (Insulin receptor): > 10 µM
Structure (SMILES): CCNc1cc(N[C@H]2CC[C@H](O)CC2)nc(Nc2ccc3c(ccn3Cc3ccccc3)c2)n1
Activity (U2OS [2]): 47.6% | Activity (HCT-116 [3]): 20.7% | Activity (U2OS [4]): 16.7% | Activity (U2OS [5]): 1% | Activity (U2OS [6]): 13.9% | Activity (HCT-116 [7]): 4.1% | Activity (U2OS [8]): 17.2% | Activity (MRC5 [9]): 7.1% | Activity (U2OS [10]): 12.8% | Activity (NIH3T3 [11]): 3.2% | Activity (HCT-116 [12]): 62.5% | Activity (U2OS [13]): 34.8% | Activity (U2OS [14]): 3.6% | Activity (U2OS [15]): 20.6% | Activity (U2OS [16]): 33% | Activity (U2OS [17]): 79.5% | Activity (NIH3T3 [18]): 11.6% | Activity (MRC5 [19]): 84.8% | Activity (U2OS [20]): 83.44% | Activity (U2OS [21]): 14.3% | Activity (MRC5 [22]): 8.3% | Activity (U2OS [23]): 7.6% | Activity (NIH3T3 [24]): 9.1%
